Drawing on ChEMBL document CHEMBL2074454, “Characterisation of human monocarboxylate transporter 4 substantiates its role in lactic acid efflux from skeletal muscle” (J Physiol, 2000), this text covers Activity, IC50 and Km for 12 molecules.

Data set [1] has as its target T1, Monocarboxylate transporter 4 (Homo sapiens) (UniProt O15427).
T1 sequence (whole entry): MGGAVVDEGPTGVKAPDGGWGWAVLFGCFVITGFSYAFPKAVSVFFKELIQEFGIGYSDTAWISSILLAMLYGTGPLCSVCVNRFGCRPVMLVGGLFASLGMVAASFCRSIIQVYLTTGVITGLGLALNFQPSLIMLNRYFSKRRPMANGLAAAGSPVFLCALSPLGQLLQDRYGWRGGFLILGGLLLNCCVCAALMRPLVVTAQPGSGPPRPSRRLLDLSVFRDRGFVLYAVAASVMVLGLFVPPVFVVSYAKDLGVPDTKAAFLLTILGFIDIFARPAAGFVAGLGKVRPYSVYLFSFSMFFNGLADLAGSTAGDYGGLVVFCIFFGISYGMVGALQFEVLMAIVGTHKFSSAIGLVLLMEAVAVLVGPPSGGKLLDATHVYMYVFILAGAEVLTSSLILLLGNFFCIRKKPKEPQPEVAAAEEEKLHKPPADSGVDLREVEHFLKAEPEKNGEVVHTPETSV
The experiment in a line: (§1) TP_TRANSPORTER: uptake in Xenopus laevis oocytes. Type of data set: functional, cell-based. The note with it: Oocyte. The essentials: (§2)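 Stage V–VI oocytes were injected with 12 ng MCT4 or MCT1 cRNA and kept in Barth's medium at 18°C. They were assayed 48–72 h later after loading with 5 μM BCECF-AM (30 min, room temperature, pH 7.4 buffer). Single oocytes were superfused with monocarboxylate Na salt (isosmotic NaCl replacement). Initial acidification rate came from a first-order fit, normalised to L-lactate on the same oocyte, then Michaelis–Menten regression.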

Data set [2] has as its target T2, Monocarboxylate transporter 4 (Homo sapiens, UniProt O15427).
T2 sequence (O15427 whole entry): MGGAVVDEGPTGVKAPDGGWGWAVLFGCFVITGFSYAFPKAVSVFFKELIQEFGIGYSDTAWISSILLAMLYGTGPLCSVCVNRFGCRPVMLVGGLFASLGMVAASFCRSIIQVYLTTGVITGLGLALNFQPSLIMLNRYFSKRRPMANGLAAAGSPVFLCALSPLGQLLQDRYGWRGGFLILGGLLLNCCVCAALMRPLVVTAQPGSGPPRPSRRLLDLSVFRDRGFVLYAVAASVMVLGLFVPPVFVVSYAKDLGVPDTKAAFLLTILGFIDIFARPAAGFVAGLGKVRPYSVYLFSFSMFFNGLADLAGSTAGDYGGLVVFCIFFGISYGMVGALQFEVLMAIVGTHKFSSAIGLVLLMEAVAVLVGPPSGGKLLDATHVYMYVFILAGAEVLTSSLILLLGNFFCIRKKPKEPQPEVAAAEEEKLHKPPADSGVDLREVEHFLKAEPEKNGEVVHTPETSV
Nature of the data set: TP_TRANSPORTER: inhibition of L-Lactate uptake (L-Lactate:30mM) in Xenopus laevis oocytes. Type of data set: functional, cell-based, Oocyte. The essentials: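 Human MCT4 cRNA (12 ng) injected into collagenase-treated stage V–VI oocytes, cultured 48–72 h at 18°C. Oocytes loaded with 5 μM BCECF-AM, 30 min, room temperature. Single oocyte superfused in uptake buffer pH 7.4 (NaCl isosmotically replaced). Inhibitor added simultaneously with 30 mM L-lactate at increasing concentrations. Initial acidification rate from first-order fit, as % of uninhibited rate. K0.5 from non-competitive fit, n=4–5 oocytes.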

Substrate in data set [3]: CC(C)CC(=O)C(=O)O
The data set is described as §1. Type of data set: functional, cell-based. The note with it: Oocyte. In a few lines: as §2

Substrate in data set [4]: CC(O)C(=O)[O-].[Na+]
The description is as §1. Type of data set: functional, cell-based. The note with it: Oocyte. The essentials: as §2

Substrate in data set [5]: CCC(=O)C(=O)O
The description is as §1. The data set is classed as functional, cell-based. The note with it: Oocyte. In a few lines: as §2

Substrate in data set [6]: CCC(O)C(=O)O
The description is as §1. Type of data set: functional, cell-based. The note with it: Oocyte. In a few lines: as §2

Substrate in data set [7]: COC(=O)[C@H](C)Cl
Described as §1. Type of data set: functional, cell-based. The note with it: Oocyte. The essentials:
as §2

Substrate in data set [8]: O=C(O)CCCl
The data set is described as §1. The data set is classed as functional, cell-based. To be noted: Oocyte. The essentials: as §2

Take `O=CC(=O)O`: the Activity entry in data set [1] is “is not a substrate [-]”.

The IC50 is the concentration at which inhibition is half-maximal. Low readings indicate inhibition by little substance, high ones a need for much substance. Regarding `O=C(CCc1ccc(O)cc1)c1c(O)cc(O)cc1O` [PHLORETIN], in data set [2], the IC50 came to 41 µM. That is a double-digit micromolar value.

`O=C[O-].[Na+]`: the Activity entry in data set [1] was “is not a substrate [-]”.

Take `O=C(O)O`: the Activity entry in data set [1] is “is not a substrate [-]”.

As for `O=C(O)c1cc([N+](=O)[O-])ccc1NCCCc1ccccc1` [5-NITRO-2-PHENYLPROPYLAMINOBENZOIC ACID [NPPB]], the midpoint of inhibition in data set [2], the IC50, lay at 240 µM.

With `CC(C)Cn1c(=O)n(C)c(=O)c2[nH]cnc21` [ISOBUTYLMETHYLXANTHINE], the midpoint of inhibition in data set [2], the IC50, lay at 970 µM.

For `O=C(O)CCCO`, the Activity result in data set [1] is “is not a substrate [-]”.

On to `O=C(O)C(=O)Cc1ccccc1`, for which, in data set [1], the Activity entry is “is not a substrate [-]”.

For `NC(=O)C(=O)O`, the Activity result in data set [1] was “is not a substrate [-]”.

Consider p-Chloromercuribenzenesulfonate, for which the IC50 in data set [2] (oocyte) was found to be 21 µM.

`N#C/C(=C\c1ccc(O)cc1)C(=O)O` [alpha-CYANO-4-HYDROXYCINNAMIC ACID]: the IC50 in data set [2] worked out at 991 µM.

B1: Monocarboxylate transporter 4 (Homo sapiens), O15427 (protein)
chain: MGGAVVDEGPTGVKAPDGGWGWAVLFGCFVITGFSYAFPKAVSVFFKELIQEFGIGYSDTAWISSILLAMLYGTGPLCSVCVNRFGCRPVMLVGGLFASLGMVAASFCRSIIQVYLTTGVITGLGLALNFQPSLIMLNRYFSKRRPMANGLAAAGSPVFLCALSPLGQLLQDRYGWRGGFLILGGLLLNCCVCAALMRPLVVTAQPGSGPPRPSRRLLDLSVFRDRGFVLYAVAASVMVLGLFVPPVFVVSYAKDLGVPDTKAAFLLTILGFIDIFARPAAGFVAGLGKVRPYSVYLFSFSMFFNGLADLAGSTAGDYGGLVVFCIFFGISYGMVGALQFEVLMAIVGTHKFSSAIGLVLLMEAVAVLVGPPSGGKLLDATHVYMYVFILAGAEVLTSSLILLLGNFFCIRKKPKEPQPEVAAAEEEKLHKPPADSGVDLREVEHFLKAEPEKNGEVVHTPETSV
As usually defined, the Km is the substrate concentration at which the rate is half of its maximum. On to B1, for which the Michaelis-Menten constant (Km) in data set [3] was 95 mM; in data set [4] it was 28 mM; in data set [5], 57 mM; in data set [6], 56 mM; in data set [7], 46 mM; in data set [8], 51 mM.
